The values below come from ChEMBL document CHEMBL4699498 (J Med Chem, 2020).

The subject of series [1] is HCC1937. The experiment in a line: Antiproliferation activity against human HCC1937 assessed as cell growth inhibition incubated for 7 days by CCK-8 assay. Type of series: functional, cell-based. As to conditions: time 7.0 day. The procedure, abridged: (§1)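 Cells were sub-cultured at least twice and seeded for 24 h before dosing. Compounds came from 10 mM DMSO stocks, given as 10 points of 3-fold serial dilution starting at 10-20 μM. Incubation was about 7 days (Capan-1 13 days) at 37 °C, 5% CO2. Read-out was CCK-8 absorbance at 450 nm, as % growth versus DMSO wells (duplicate wells). IC50 was fitted by nonlinear regression; three independent experiments.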
For orientation: Formazan colour is commonly taken as a measure of viable cells.

Series [2] relates to CAPAN-1. The experiment in a line: Potentiation of cisplatin induced antitumor activity against CAPAN-1 cells xenografted in Balb/c mouse administered intraperitoneally once daily for 5 days. Type of series: functional. To be noted: dose mg/kg 25-50, time 5.0 day. The procedure, abridged: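 Male BALB/c nude mice carried Capan-1 xenografts (5×10^6 cells s.c.), randomized at ~150 mm³ (6 per group). Treatment was 25 or 50 mg/kg intraperitoneally or 100 mg/kg by oral gavage, once daily on days 0-4. Cisplatin 6 mg/kg in saline was given intraperitoneally on day 2, 45 min after the partner drug. Tumor volume and body weight were measured 2-3 times weekly.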

Series [3] has as its target T1, Protein cereblon/Poly [ADP-ribose] polymerase 1 (Homo sapiens, UniProt P09874+Q96SW2). The experiment in a line: Protac activity at CRBN/PARP1 in human HCC1937 cells assessed as induction of PARP1 degradation measured after 24 hrs by Western blot analysis. Type of series: cell-based. The procedure, abridged:
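The cell line was treated 24 h across a concentration range. PARP1 was measured by western blot against β-tubulin. DC50 is the average of two biologically independent experiments.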
Target sequence in this assay (P09874 whole entry): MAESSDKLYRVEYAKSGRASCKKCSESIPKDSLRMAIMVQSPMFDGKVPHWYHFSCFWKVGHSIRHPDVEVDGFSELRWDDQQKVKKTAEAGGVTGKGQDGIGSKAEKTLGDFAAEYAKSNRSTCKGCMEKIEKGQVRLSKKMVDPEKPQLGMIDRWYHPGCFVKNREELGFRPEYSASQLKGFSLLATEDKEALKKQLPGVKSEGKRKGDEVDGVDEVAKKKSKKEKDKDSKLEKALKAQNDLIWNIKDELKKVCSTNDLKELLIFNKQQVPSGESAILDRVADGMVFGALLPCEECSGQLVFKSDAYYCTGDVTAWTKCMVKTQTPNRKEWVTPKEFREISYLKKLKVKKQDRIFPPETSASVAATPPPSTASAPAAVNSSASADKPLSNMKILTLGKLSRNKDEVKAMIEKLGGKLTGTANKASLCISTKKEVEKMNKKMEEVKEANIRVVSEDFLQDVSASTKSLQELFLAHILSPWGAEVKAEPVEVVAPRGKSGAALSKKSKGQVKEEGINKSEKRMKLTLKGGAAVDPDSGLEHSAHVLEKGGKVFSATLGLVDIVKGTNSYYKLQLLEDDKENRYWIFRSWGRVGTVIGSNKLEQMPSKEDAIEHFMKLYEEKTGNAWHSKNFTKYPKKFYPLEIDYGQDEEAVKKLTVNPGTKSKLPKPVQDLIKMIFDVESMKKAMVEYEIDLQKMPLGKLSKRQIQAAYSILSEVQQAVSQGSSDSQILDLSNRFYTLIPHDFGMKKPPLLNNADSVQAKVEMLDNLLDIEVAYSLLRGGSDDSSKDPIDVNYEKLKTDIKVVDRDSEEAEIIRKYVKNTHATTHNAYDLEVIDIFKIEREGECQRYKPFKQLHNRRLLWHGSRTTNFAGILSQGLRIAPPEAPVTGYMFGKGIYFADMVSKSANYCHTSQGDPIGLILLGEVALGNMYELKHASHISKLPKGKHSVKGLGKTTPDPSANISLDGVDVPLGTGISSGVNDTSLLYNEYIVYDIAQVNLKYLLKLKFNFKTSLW
Target sequence in this assay (Q96SW2 whole entry): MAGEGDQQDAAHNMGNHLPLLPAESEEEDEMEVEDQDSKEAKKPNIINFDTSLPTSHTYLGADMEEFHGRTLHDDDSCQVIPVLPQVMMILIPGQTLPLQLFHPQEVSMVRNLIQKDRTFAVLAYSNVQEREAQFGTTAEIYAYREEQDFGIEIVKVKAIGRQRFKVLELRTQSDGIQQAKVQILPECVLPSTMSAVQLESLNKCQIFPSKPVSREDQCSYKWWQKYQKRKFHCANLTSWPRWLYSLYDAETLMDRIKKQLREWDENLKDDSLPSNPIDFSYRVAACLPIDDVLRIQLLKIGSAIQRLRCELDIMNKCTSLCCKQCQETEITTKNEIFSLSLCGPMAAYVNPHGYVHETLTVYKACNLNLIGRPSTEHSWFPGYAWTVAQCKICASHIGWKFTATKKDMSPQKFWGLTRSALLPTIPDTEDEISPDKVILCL

Series [4] addresses T1, Protein cereblon/Poly [ADP-ribose] polymerase 1. The experiment in a line: Protac activity at CRBN/PARP1 in human CAPAN-1 cells assessed as induction of PARP1 degradation incubated for 24 hrs by Western blot analysis. It is filed as cell-based. The procedure, abridged: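 Capan-1 cells were treated 24 h (1-1000 nM, or a wider dose range for DC50). Lysis was in RIPA buffer with protease inhibitors, and 20-30 μg protein was blotted. PARP1 was normalized to β-tubulin and to DMSO control, quantified by densitometry. DC50 came from two independent experiments.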
In general terms: In western blotting, separated proteins are transferred to a membrane and probed.
Target sequence in this assay (P09874 whole entry): as the sequence (P09874 whole entry) above
Target sequence in this assay (Q96SW2 whole entry): as the sequence (Q96SW2 whole entry) above

Series [5] concerns HUVEC. The experiment in a line: Cytotoxicity against HUVEC assessed as reduction in cell viability incubated for 120 hrs by CCK-8 assay. Type of series: cell-based. To be noted: human.
For series [6], the system named is MDA-MB-436. The series can be described thus: Antiproliferative activity against human MDA-MB-436 cells assessed as cell growth inhibition incubated for 7 days by CCK-8 assay. Type of series: functional, cell-based. As to conditions: MDA-MB-436, 168 h. The essentials: as §1
Series [7] in a line: Acute toxicity in Balb/c mouse xenografted with SW-620 cells assessed as lethality at 5 to 10 mg/kg, ip qd administered for 5 days in presence of TMZ. To be noted: in vivo, 120 h, dose 5-10 mg/kg, time 5 day. It is filed as organism-based. The essentials:
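In male BALB/c nude mice (5–6 weeks), s.c. SW620 xenografts (6×10^6 cells, right armpit) were grown to about 150 mm³, then randomised, 6 per group. The agent was given once daily for 5 days, orally or i.p., in 5% DMSO/20% PEG400/10% Cremophor EL/65% saline. TMZ 50 mg/kg was given orally once daily for 5 days from day 0, 45 min after the agent. Body weight was measured 2–3 times weekly.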

Series [8] is described as follows: Plasma concentration in ICR mouse at 25 mg/kg, ip at 24 hrs postinjection by LC-tandem mass spectrometry analysis. Type of series: ADME, organism-based. The essentials: (§2)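 Female ICR mice (20-23 g, 6-7 weeks old, n = 3) received a single 25 mg/kg intraperitoneal dose formulated in 5% DMSO/15% Solutol HS15/80% D5W. Plasma was sampled at 0.5, 1, 2, 4, 6, 8 and 24 h and protein-precipitated with methanol. Compound was quantified by LC-MS/MS against a standard curve.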

Series [9] addresses T1, Protein cereblon/Poly [ADP-ribose] polymerase 1. The series can be described thus: Protac activity at CRBN/PARP1 in human SW-620 cells assessed as induction of PARP1 degradation at 30 nM measured within 1 hr by Western blot analysis. It is filed as cell-based. To be noted: time hrs <=1. The procedure, abridged:
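Time course at 30 nM in MDA-MB-436 or SW620 cells; PARP1 immunoblotted at successive time points, β-tubulin as loading control.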
Target sequence in this assay (P09874 2-1014 limits assumed): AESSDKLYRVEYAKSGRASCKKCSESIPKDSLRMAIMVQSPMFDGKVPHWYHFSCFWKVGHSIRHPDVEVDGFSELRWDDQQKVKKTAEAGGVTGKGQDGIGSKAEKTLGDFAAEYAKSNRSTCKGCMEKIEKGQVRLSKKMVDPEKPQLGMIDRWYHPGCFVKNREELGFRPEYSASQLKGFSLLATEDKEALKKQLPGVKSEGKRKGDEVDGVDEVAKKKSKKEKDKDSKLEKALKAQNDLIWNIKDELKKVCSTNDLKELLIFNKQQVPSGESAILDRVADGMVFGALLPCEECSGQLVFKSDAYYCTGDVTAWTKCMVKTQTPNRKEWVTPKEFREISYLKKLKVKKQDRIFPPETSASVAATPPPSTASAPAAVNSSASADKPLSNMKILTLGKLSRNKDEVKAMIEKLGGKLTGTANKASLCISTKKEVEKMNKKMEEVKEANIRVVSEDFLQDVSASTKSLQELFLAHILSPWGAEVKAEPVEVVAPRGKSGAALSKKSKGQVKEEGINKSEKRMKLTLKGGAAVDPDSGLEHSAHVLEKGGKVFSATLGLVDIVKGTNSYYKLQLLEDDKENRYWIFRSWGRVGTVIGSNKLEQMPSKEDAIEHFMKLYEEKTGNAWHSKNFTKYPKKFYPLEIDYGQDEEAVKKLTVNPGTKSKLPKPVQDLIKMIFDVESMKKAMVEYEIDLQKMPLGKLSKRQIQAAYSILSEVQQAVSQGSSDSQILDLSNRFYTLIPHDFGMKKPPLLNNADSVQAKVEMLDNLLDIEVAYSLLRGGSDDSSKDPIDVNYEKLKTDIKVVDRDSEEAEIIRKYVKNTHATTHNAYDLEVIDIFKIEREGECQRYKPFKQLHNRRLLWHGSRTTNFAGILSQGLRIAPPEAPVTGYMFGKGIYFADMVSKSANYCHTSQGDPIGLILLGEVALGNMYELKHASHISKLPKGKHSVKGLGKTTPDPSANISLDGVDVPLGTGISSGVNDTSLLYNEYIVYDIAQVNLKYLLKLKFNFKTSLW
Target sequence in this assay (Q96SW2 whole entry partner): as the sequence (Q96SW2 whole entry) above

Series [10] concerns SW-620. The series can be described thus: Antiproliferation activity against human SW620 assessed as cell growth inhibition incubated for 7 days by CCK-8 assay. Type of series: functional, cell-based. To be noted: time 7.0 day. The essentials: as §1
For series [11], the target named is T1, Protein cereblon/Poly [ADP-ribose] polymerase 1. The series can be described thus: Protac activity at CRBN/PARP1 in human SW-620 cells assessed as induction of PARP1 degradation at 30 nM incubated for 24 hrs in presence of 0.1 to 1 uM PARP1 inhibitor olaparib by Western blot analysis. It is filed as cell-based.
Target sequence in this assay (P09874 2-1014 limits assumed): as the sequence (P09874 2-1014 limits assumed) above
Target sequence in this assay (Q96SW2 whole entry partner): as the sequence (Q96SW2 whole entry) above
Series [12] relates to PC-3. The series can be described thus: Antiproliferation activity against human PC-3 assessed as cell growth inhibition incubated for 7 days by CCK-8 assay. Type of series: functional, cell-based. To be noted: time 7.0 day. The procedure, abridged:
as §1

The subject of series [13] is SW-620. The experiment in a line: Potentiation of TMZ induced antitumor activity against SW-620 cells xenografted in Balb/c mouse assessed as tumor growth suppression administered intraperitoneally once daily for 5 days. As to conditions: dose mg/kg 5-10, time 5.0 day. Type of series: functional. The procedure, abridged:
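Male BALB/c nude mice carried SW620 xenografts (6×10^6 cells s.c.), randomized at ~150 mm³ (6 per group). TMZ 50 mg/kg was given orally once daily on days 0-4, 45 min after the partner drug. Partners were 5 or 10 mg/kg intraperitoneally or 10 mg/kg by oral gavage, daily for 5 days. Vehicle was 5% DMSO/20% PEG400/10% Cremophor EL/65% saline. Tumor volume and body weight were recorded 2-3 times weekly.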

For series [14], the target named is T1, Protein cereblon/Poly [ADP-ribose] polymerase 1. The experiment in a line: Protac activity at CRBN/PARP1 in human LNCaP cells assessed as induction of PARP1 degradation at 30 nM incubated for 1 to 24 hrs by Western blot analysis. It is filed as cell-based. To be noted: time hrs 1-24.
Target sequence in this assay (P09874 2-1014 limits assumed): as the sequence (P09874 2-1014 limits assumed) above
Target sequence in this assay (Q96SW2 whole entry partner): as the sequence (Q96SW2 whole entry) above
For series [15] the target is unchanged. The series can be described thus: Protac activity at CRBN/PARP1 in human MDA-MB-436 cells assessed as induction of PARP1 degradation by measuring PARP1 level at 100 nM pretreated for 2 hrs followed by compound washout and measured after 24 hrs by Western blot analysis. It is filed as cell-based. The essentials: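 MDA-MB-436 cells pretreated 2 h at 100 nM, compound washed out, cells harvested at various times up to 24 h afterwards; PARP1 versus vehicle-treated cells by western blot, β-tubulin loading control.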
Target sequence in this assay (P09874 2-1014 limits assumed): as the sequence (P09874 2-1014 limits assumed) above
Target sequence in this assay (Q96SW2 whole entry partner): as the sequence (Q96SW2 whole entry) above

The target is the same in series [16]. The experiment in a line: Protac activity at CRBN/PARP1 in human MDA-MB-468 cells assessed as induction of PARP1 degradation measured after 24 hrs by Western blot analysis. Type of series: cell-based. The procedure, abridged:
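Concentration-response over a wide range, 24 h exposure; PARP1 quantified by western blot and normalized to β-tubulin density; DC50 derived from two biologically independent experiments.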
Target sequence in this assay (P09874 whole entry): as the sequence (P09874 whole entry) above
Target sequence in this assay (Q96SW2 whole entry): as the sequence (Q96SW2 whole entry) above

In series [17] the test system is SW-620. The series can be described thus: Potentiation of MMS induced cytotoxicity against human SW-620 cells preincubated for 1 hr followed by addition of MMS measured after 5 days by CCK-8 assay. As to conditions: dose nM 3-300, time 1.0 hrs. Type of series: functional, cell-based. The procedure, abridged:
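SW620 cells (1000/well) were attached for 24 h, then preincubated 1 h with DMSO or a single compound concentration (3, 10, 100 or 300 nM). MMS was then added at 0-15 μg/mL (final concentration not stated). Incubation ran 5 days, followed by CCK-8 read at 450 nm. Growth was expressed as % of DMSO-only wells, mean of three wells.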

The nature of series [18]: Plasma concentration in ICR mouse at 25 mg/kg, ip at 4 hrs postinjection by LC-tandem mass spectrometry analysis. It is filed as ADME, organism-based. The essentials: as §2
Series [19] in a line: Plasma concentration in ICR mouse at 25 mg/kg, ip at 8 hrs postinjection by LC-tandem mass spectrometry analysis. It is filed as ADME, organism-based. The essentials: as §2

Calls of active or inactive are those of the source. The rule behind the calls is not given here.

In the case of `O=C(CCCCCCCCCCC(=O)N1CCN(C(=O)c2cc(Cc3n[nH]c(=O)c4ccccc34)ccc2F)CC1)NCCNc1cccc2c1C(=O)N(C1CCC(=O)NC1=O)C2=O` (centres undefined), the result in series [1], in series [9], in series [10], in [12] and in series [14] was Active. In addition, the Activity result in series [2] was “Dose-dependent effect”; in series [5], “Non-Toxic”; in [7] it was “Non-Toxic”; in series [13], “Dose-dependent effect”; in [15], “Below limit of detection”; in series [17] it was “Dose-dependent effect”. Besides, the DC50 (as a rule, the concentration giving 50% degradation) in series [3] was 0.384 nM; in series [4], 6.72 nM; in [16], 0.263 nM. Also, in series [6], the IC50 (as a rule, the midpoint of a concentration-inhibition curve) amounted to 19 nM. Also, in series [8], the concentration at 24 h was > 10 nM. Besides, the outcome in series [11] was inactive. Also, the concentration at 4 h in series [18] stood at 182 nM. This molecule also showed a concentration at 8 h in [19] of 95 nM.
